Experimental data from ChEMBL document CHEMBL4414574, “Structure-Based Discovery and Development of a Series of Potent and Selective Bromodomain and Extra-Terminal Protein Inhibitors” (J Med Chem, 2019).
Activity calls are given as the source filed them. No cut-off for these calls is given here.

Key:
[1] = AUC (0 to t) in dog plasma at 3 mg/kg, po; assay type: ADME, organism-based, Canis lupus familiaris
How it was run: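 Compound was given orally or intravenously in 1% DMSO/0.5% HPMC vehicle. Concentrations in plasma, or in brain where stated, gave Tmax, Cmax, T1/2, AUC0-t and AUC0-inf.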

[2] = biological target: Bromodomain adjacent to zinc finger domain protein 2B (Homo sapiens) (UniProt Q9UIF8); assay: Binding affinity to human partial length BAZ2B (S2054 to S2168 residues) expressed in Escherichia coli BL21 cells assessed as residual binding level at 1 uM measured after 1 hr by quantitative PCR based BROMOscan assay relative to control
How it was run: (§1)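 A BROMOScan competition-binding panel of 32 bromodomains was run at a single 1 μM compound concentration. Results are primary-screen 'Percent Control', where lower values indicate stronger binding.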

[3] = Tmax in rat plasma at 50 mg/kg, po; assay type: ADME, organism-based
How it was run: (§2)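 Rats dosed orally at 50 mg/kg in 1% DMSO/0.5% HPMC; drug measured in plasma and brain.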

[4] = system: SW-620; assay: Antiproliferative activity against human SW620 cells after 72 hrs by CCK8 or SRB assay; assay type: functional, cell-based
[5] = biological target: Chromatin remodeling regulator CECR2 (Homo sapiens) (UniProt Q9BXF3); assay: Binding affinity to human partial length CECR2 (P423 to D543 residues) expressed in Escherichia coli BL21 cells assessed as residual binding level at 1 uM measured after 1 hr by quantitative PCR based BROMOscan assay relative to control; how it was run: as §1
[6] = biological target: CREB-binding protein (Homo sapiens) (UniProt Q92793); assay: Binding affinity to human partial length CREBBP (R1081 to G1197 residues) expressed in Escherichia coli BL21 cells assessed as residual binding level at 1 uM measured after 1 hr by quantitative PCR based BROMOscan assay relative to control; how it was run: as §1
Chain of CREB-binding protein (Homo sapiens) (Q92793 2-2442 limits assumed): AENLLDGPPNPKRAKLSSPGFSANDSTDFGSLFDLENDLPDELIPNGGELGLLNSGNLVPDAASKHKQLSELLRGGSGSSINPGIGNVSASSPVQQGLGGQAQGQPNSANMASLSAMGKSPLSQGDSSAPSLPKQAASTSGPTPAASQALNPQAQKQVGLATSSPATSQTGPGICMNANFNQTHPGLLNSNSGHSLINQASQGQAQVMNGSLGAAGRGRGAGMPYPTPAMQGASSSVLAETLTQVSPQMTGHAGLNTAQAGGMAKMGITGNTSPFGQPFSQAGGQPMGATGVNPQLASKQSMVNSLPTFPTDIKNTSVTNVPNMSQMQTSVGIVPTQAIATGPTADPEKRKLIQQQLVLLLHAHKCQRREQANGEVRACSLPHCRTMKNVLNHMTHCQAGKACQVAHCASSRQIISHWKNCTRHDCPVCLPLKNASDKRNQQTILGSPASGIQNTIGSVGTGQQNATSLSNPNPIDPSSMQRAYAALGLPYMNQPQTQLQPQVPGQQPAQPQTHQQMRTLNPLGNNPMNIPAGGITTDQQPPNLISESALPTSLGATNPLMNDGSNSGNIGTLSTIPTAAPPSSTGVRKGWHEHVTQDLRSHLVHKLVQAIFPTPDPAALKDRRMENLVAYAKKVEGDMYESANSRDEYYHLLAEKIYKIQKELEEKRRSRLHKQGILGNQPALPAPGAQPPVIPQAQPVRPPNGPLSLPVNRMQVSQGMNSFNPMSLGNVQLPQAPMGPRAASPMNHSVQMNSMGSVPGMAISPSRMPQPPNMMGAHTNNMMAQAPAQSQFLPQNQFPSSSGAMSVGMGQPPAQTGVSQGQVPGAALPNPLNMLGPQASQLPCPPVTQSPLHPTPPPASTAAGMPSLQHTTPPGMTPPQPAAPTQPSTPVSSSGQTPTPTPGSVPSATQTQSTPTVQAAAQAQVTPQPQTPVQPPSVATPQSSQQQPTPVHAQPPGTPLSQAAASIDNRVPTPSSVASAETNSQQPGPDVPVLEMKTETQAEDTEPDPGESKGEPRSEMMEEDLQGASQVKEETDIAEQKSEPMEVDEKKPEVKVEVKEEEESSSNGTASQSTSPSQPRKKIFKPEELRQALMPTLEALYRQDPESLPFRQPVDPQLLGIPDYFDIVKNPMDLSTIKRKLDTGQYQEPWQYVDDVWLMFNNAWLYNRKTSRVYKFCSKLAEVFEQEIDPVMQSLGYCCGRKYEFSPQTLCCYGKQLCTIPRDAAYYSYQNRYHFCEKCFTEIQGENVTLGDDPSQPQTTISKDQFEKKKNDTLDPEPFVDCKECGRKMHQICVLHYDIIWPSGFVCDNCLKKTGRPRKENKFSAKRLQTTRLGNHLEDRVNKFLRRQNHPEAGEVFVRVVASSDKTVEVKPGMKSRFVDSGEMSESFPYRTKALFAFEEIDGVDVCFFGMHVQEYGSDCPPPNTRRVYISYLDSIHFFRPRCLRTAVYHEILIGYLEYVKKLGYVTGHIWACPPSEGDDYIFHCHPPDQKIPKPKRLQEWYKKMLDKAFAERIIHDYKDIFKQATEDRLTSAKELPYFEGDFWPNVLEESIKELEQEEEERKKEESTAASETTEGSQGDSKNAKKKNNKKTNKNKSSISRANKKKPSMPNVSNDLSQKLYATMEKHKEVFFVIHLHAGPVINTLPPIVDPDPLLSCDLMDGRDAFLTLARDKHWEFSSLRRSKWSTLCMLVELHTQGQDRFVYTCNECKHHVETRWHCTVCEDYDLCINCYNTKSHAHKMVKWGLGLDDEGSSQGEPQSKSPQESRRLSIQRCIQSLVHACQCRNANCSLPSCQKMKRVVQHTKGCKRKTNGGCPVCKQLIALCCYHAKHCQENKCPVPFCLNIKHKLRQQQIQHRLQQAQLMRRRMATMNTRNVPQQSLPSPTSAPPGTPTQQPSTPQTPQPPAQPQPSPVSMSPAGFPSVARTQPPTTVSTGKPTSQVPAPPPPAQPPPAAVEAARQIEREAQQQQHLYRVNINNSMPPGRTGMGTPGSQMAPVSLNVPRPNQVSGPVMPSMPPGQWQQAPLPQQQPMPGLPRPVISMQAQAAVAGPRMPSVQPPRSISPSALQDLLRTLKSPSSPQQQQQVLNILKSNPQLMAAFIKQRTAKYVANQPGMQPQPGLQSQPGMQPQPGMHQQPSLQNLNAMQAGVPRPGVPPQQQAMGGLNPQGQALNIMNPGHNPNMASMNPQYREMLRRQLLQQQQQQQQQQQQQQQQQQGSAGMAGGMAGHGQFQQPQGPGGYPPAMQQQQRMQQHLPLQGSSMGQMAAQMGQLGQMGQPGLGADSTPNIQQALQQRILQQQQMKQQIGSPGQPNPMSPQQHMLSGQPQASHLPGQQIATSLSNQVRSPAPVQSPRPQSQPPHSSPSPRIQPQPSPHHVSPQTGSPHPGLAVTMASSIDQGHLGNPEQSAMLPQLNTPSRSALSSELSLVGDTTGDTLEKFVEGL

[7] = Cmax in ICR mouse plasma at 50 mg/kg, po administered via gavage measured after 0.25 to 24 hrs by UPLC/MS analysis; assay type: ADME, organism-based; parameters: dose 50 mg/kg, route oral
How it was run: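 Male ICR mice dosed orally in 1% DMSO/0.5% HPMC vehicle; plasma or brain drug levels used to derive Tmax, Cmax, AUC0-t, AUC0-inf and T1/2.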

[8] = Tmax in ICR mouse brain at 50 mg/kg, po administered via gavage measured after 0.25 to 24 hrs by UPLC/MS analysis; assay type: ADME, organism-based
How it was run: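 Male ICR mice dosed orally at 50 mg/kg in 1% DMSO/0.5% HPMC; drug measured in plasma and brain.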

[9] = system: NCI-H1299; assay: Antiproliferative activity against human NCI-H1299 cells after 72 hrs by CCK8 or SRB assay; assay type: functional, cell-based
[10] = system: MV4-11; assay: Induction of apoptosis in human MV4-11 cells assessed as increase in cleaved caspase-3 level after 24 hrs by Western blot analysis; assay type: functional, cell-based
How it was run: (§3)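 MV4-11 cells exposed to compound at the indicated doses for 24 h; lysates probed by Western blotting for the target protein, with GAPDH as loading control.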

[11] = biological target: Histone acetyltransferase KAT2A (Homo sapiens) (UniProt Q92830); assay: Binding affinity to human partial length GCN5L2 (E726 to K837 residues) expressed in Escherichia coli BL21 cells assessed as residual binding level at 1 uM measured after 1 hr by quantitative PCR based BROMOscan assay relative to control; how it was run: as §1
Chain of Histone acetyltransferase KAT2A (Homo sapiens) (Q92830 2-837 limits assumed): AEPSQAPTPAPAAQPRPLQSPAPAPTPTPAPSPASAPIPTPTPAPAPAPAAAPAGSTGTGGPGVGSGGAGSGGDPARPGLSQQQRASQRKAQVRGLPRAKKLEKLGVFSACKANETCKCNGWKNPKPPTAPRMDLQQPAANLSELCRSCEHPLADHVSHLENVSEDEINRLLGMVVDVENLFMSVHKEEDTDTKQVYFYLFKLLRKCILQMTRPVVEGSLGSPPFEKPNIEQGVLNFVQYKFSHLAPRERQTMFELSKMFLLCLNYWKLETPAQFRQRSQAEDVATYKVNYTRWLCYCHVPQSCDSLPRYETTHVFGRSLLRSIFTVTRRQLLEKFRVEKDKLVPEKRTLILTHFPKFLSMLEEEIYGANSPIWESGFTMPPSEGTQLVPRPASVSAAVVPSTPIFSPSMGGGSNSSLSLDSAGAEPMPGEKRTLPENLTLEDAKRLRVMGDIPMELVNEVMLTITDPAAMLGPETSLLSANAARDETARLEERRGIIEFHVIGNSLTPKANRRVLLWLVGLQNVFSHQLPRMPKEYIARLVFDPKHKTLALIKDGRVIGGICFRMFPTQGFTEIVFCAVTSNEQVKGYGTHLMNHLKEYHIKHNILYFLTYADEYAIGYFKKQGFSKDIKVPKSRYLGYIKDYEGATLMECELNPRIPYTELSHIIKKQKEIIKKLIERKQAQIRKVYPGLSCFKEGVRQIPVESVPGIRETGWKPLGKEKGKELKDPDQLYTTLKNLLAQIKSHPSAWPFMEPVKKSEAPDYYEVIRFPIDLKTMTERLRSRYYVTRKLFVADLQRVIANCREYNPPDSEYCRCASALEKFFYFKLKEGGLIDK

[12] = biological target: SWI/SNF-related matrix-associated actin-dependent regulator of chromatin subfamily A member 4 (Homo sapiens) (UniProt P51532); assay: Binding affinity to human partial length SMARCA4 (A1448 to S1575 residues) expressed in Escherichia coli BL21 cells assessed as residual binding level at 1 uM measured after 1 hr by quantitative PCR based BROMOscan assay relative to control
Chain of SWI/SNF-related matrix-associated actin-dependent regulator of chromatin subfamily A member 4 (Homo sapiens) (P51532 whole entry, the tested form may be a part): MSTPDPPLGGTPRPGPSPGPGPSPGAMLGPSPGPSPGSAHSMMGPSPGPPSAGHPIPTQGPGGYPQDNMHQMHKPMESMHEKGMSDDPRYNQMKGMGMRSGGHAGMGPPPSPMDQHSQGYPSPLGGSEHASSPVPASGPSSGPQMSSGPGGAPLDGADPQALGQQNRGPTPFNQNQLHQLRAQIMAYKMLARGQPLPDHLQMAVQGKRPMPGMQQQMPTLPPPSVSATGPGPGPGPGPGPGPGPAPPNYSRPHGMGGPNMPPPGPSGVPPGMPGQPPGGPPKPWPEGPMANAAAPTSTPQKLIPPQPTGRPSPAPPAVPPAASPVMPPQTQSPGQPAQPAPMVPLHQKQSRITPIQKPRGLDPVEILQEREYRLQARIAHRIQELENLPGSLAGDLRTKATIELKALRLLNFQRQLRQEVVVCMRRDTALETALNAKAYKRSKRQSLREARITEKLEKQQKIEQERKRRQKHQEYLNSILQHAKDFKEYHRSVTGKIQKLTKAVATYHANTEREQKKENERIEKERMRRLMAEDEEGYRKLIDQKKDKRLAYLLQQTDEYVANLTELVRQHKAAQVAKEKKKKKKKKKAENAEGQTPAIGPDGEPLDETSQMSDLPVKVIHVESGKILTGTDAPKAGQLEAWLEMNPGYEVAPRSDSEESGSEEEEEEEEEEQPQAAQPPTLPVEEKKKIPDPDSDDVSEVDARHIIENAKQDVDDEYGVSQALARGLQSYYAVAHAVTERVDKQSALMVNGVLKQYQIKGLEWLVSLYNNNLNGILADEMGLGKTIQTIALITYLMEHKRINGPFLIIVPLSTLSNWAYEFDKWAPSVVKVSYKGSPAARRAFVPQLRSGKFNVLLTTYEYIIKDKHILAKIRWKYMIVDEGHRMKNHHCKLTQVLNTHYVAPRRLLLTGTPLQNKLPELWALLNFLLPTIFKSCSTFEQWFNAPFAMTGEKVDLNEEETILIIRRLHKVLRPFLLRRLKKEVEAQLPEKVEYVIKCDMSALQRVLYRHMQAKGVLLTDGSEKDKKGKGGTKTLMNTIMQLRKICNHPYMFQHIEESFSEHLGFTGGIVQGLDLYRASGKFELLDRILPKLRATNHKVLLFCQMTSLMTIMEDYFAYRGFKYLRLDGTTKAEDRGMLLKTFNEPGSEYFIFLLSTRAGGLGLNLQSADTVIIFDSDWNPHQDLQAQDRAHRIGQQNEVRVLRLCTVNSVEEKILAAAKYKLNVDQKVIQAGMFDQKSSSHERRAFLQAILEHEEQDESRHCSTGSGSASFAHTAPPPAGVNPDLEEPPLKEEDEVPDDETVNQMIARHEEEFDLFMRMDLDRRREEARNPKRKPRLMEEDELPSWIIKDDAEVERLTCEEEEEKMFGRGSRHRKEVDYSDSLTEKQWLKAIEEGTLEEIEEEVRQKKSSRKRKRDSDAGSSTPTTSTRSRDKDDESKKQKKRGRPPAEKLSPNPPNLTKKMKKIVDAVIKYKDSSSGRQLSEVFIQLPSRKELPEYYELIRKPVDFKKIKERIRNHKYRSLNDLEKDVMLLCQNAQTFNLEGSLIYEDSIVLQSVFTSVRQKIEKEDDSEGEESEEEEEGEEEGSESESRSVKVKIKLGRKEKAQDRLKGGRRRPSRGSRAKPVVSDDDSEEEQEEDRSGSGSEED
How it was run: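 Bromodomain panel screen (32 bromodomains) run at 1 μM single concentration; primary binding reported as 'Percent Control', lower values meaning stronger interaction.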

[13] = biological target: Cytochrome P450 2D6 (Homo sapiens, UniProt P10635); assay: Time-dependent inhibition of CYP2D6 in human liver microsomes at 10 uM using dextromethorphan as substrate preincubated up to 30 mins followed by NADPH generating system addition and measured after 10 mins; assay type: ADME
How it was run: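 Human liver microsomes 0.2 mg/mL, 100 mM phosphate pH 7.4, 10 μM test compound, preincubated 0, 5, 10 and 30 min at 37 °C; then NADPH plus probe cocktail (5 μM midazolam, 50 μM testosterone, 5 μM dextromethorphan, 10 μM diclofenac, 50 μM phenacetin, 50 μM S-(+)-mephenytoin) added; 10 min reaction; kobs in units of 10^-4/min.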

[14] = Tmax in dog plasma at 3 mg/kg, po; assay type: ADME, organism-based, Canis lupus familiaris
How it was run: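 Oral dosing in 1% DMSO/0.5% HPMC vehicle (dog 3 mg/kg; rat 10 mg/kg); plasma drug levels measured.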

[15] = biological target: Insulin-like growth factor 1 receptor (Homo sapiens) (UniProt P08069); assay: Inhibition of IGF1R (unknown origin) at 10 uM using poly (Glu, Tyr) 4:1 as substrate after 60 mins by ELISA
[16] = biological target: Voltage-gated inwardly rectifying potassium channel KCNH2 (Homo sapiens, UniProt Q12809); assay: Inhibition of human ERG at 40 uM by automatic patch clamp method
[17] = system: RKO; assay: Induction of cell cycle arrest in human RKO cells assessed as increase in accumulation at G1 phase at 100 nM after 24 hrs by propidium iodide staining based flow cytometric analysis; assay type: functional
[18] = Clearance in rat liver microsomes; assay type: ADME, Microsome; conditions: read-out: CLH
[19] = AUC (0 to t) in ICR mouse at 10 mg/kg, po administered via gavage measured after 0.25 to 24 hrs by UPLC/MS analysis; assay type: ADME, organism-based; parameters: time 0.25-24 hr, dose 10 mg/kg, route oral; conditions: in vivo
How it was run: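 Male ICR mice were dosed orally in 1% DMSO/0.5% HPMC vehicle. Plasma (and brain, where stated) concentrations gave Tmax, Cmax, T1/2, AUC0-t and AUC0-inf.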

[20] = Cmax in rat brain at 50 mg/kg, po; assay type: ADME, organism-based; parameters: dose 50 mg/kg, route oral
[21] = system: NCI-H522; assay: Antiproliferative activity against human NCI-H522 cells after 72 hrs by CCK8 or SRB assay; assay type: functional, cell-based
[22] = system: MDA-MB-468; assay: Antiproliferative activity against human MDA-MB-468 cells after 72 hrs by CCK8 or SRB assay; assay type: functional, cell-based
[23] = biological target: Proto-oncogene tyrosine-protein kinase Src (Homo sapiens) (UniProt P12931); assay: Inhibition of Src (unknown origin) at 10 uM using poly (Glu, Tyr) 4:1 as substrate after 60 mins by ELISA
[24] = biological target: Bromodomain-containing protein 4 (Homo sapiens, UniProt O60885); assay: Displacement of 5-FITC labelled (+)-JQ1 from His6-tagged human BRD4 bromodomain 1 expressed in Escherichia coli BL21(DE3) )-codon plus-RIL cells incubated for 4 hrs in dark condition by fluorescence anisotropy binding assay
[25] = system: MV4-11; assay: Induction of apoptosis in human MV4-11 cells assessed as reduction in BCL-xL level after 24 hrs by Western blot analysis; assay type: functional, cell-based; how it was run: as §3
[26] = Half life in rat plasma at 50 mg/kg, po; assay type: ADME, organism-based
[27] = Ratio of drug level in brain to plasma in rat; assay type: ADME; how it was run: as §2
[28] = Toxicity in Balb/c nude mouse xenografted with human MV4-11 cells assessed as reduction in body weight at 10 to 50 mg/kg, administered once daily; assay type: organism-based; conditions: in vivo

## Cc1ccc(-n2nc(C(=O)N3C[C@@H](C)N[C@@H](C)C3)nc2-c2ccc3c(c2)N(C2CCCC2)[C@H](C)C(=O)N3C)cc1
[1]
  AUC(0-t): 0.747 µg·h/mL
[2]
  Activity: 70 to 100%
[3]
  Tmax: 24 min
[4]
  Activity: Active
[5]
  Activity: 70 to 100%
[6]
  Activity: 50 to 70%
[7]
  Cmax: 4.02 µg/mL
[8]
  Tmax: 60 min
[9]
  Activity: Active
[10]
  Activity: Dose-dependent effect
[11]
  Activity: 70 to 100%
[12]
  Activity: 70 to 100%
[13]
  TDI: Not Active
[14]
  Tmax: 30 min
[15]
  inhibition: Active
[16]
  inhibition (INH): Not Active
[17]
  Activity: Active
[18]
  microsomal CLint: 28 µL/min/mg
[19]
  AUC(0-t): 7.38 µg·h/mL
[20]
  Cmax: 0.0876 µg/mL
[21]
  Activity: Active
[22]
  Activity: Active
[23]
  inhibition: Active
[24]
  IC50: 5.3 nM
[25]
  Activity: Dose-dependent effect
[26]
  half-life: 378 min
[27]
  BPR: 8.7%
[28]
  Activity: Non-Toxic
